Data taken from ChEMBL document CHEMBL3868612, “Discovery of a potent and selective ROMK inhibitor with improved pharmacokinetic properties based on an octahydropyrazino[2,1-c][1,4]oxazine scaffold” (Bioorg Med Chem Lett, 2016).

How the values were obtained:
[1] = Unbound fraction in dog plasma; type: ADME, cell-free, Canis lupus familiaris
[2] = Unbound fraction in human plasma; type: ADME, cell-free
[3] = Oral bioavailability in Sprague-Dawley rat at 2 mg/kg; type: ADME, organism-based; conditions: in vivo
[4] = Apparent permeability in pig LLC-PK1 cells; type: ADME, cell-based, Sus scrofa
[5] = Stability in rhesus monkey microsomes assessed as compound remaining at 45 mins; type: ADME, Macaca mulatta, Microsome; conditions: read-out: Stability
[6] = target: T1, Somatostatin receptor type 2 (Homo sapiens, UniProt P30874); experiment: Inhibition of Somatostatin receptor type 2 (unknown origin) at 10 uM by radioligand binding assay relative to control
T1 sequence (P30874 whole entry): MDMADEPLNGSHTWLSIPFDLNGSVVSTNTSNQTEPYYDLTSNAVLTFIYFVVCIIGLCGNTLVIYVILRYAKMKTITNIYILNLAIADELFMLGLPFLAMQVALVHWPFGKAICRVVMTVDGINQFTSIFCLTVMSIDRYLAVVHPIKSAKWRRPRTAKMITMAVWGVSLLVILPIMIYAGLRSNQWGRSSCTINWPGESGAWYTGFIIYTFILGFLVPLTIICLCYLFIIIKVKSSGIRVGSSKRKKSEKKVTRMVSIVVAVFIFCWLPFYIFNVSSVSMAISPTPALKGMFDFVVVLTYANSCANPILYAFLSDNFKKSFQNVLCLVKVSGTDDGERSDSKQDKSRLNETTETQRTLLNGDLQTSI
Method in brief: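 Run within a 115-assay off-target panel of enzyme and radioligand binding assays. Inhibition of somatostatin sst2 ligand binding was recorded at a single concentration of 10 μM.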

[7] = target: T1, Somatostatin receptor type 2; experiment: Inhibition of Somatostatin receptor type 2 (unknown origin) by radioligand binding assay
[8] = target: T2, Inward rectifier potassium channel 13 (Homo sapiens, UniProt O60928); experiment: Inhibition of Kir7.1 (unknown origin)
T2 sequence (O60928 whole entry): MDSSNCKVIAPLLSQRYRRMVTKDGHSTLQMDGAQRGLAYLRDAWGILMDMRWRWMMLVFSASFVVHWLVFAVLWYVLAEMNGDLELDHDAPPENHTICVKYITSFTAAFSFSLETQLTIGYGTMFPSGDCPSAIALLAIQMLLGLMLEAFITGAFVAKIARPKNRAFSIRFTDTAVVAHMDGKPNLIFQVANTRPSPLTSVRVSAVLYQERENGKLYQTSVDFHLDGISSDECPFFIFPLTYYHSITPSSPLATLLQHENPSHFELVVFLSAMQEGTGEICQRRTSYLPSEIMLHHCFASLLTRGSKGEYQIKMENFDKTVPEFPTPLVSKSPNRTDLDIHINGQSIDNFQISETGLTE

[9] = Unbound fraction in rhesus monkey plasma; type: ADME, cell-free, Macaca mulatta
Rattus norvegicus [10] = experiment: Antihypertensive activity in […] rat model assessed as change in systolic blood pressure at 3 mg/kg, po administered qd measured on day 3; type: functional
Method in brief: (§1)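 Spontaneously hypertensive rats were dosed orally once daily for 3 days. Systolic blood pressure change was read on day 3 relative to vehicle, with n = 5 per group.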

[11] = Stability in human hepatocytes assessed as compound remaining at 90 mins; type: ADME, cell-based, Hepatocyte; conditions: read-out: Stability
[12] = target: T3, ATP-sensitive inward rectifier potassium channel 1 (Homo sapiens, UniProt P48048); experiment: Inhibition of human ROMK expressed in CHO cells after 6 mins at -70 mV holding potential by electrophysiology method; type: cell-based
T3 sequence (P48048 whole entry): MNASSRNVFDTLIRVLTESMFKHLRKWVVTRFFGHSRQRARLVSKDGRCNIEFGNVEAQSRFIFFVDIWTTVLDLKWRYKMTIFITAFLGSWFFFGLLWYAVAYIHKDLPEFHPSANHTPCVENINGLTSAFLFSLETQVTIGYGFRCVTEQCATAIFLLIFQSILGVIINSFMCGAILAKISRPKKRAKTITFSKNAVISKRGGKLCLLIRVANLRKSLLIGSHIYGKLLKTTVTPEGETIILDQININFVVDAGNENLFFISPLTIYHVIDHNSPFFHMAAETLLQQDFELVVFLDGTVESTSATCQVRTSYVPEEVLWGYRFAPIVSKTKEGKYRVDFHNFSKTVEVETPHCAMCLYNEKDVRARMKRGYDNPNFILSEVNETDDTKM

[13] = Half life in Beagle dog at 1 mg/kg, iv or 2 mg/kg, po administered qd; type: ADME, organism-based, Canis lupus familiaris; conditions: in vivo
Rattus norvegicus [14] = experiment: Antihypertensive activity in […] rat model assessed as increase in diuresis at 10 mg/kg, po qd measured on day 1 post dose relative to control; type: functional
Method in brief: (§2)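 Spontaneously hypertensive rats dosed orally once daily for 3 days at 3, 10 and 30 mg/kg (reference diuretic at 25 mg/kg); 24 h urine output on day 1 expressed as fold increase over vehicle-treated rats; n = 5 per group.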

Rattus norvegicus [15] = experiment: Antihypertensive activity in […] rat model assessed as increase in diuresis at 30 mg/kg, po qd measured on day 1 post dose relative to control; type: functional; method in brief: as §2
Rattus norvegicus [16] = experiment: Antihypertensive activity in […] rat model assessed as change in systolic blood pressure at 25 mg/kg, po administered qd measured on day 3; type: functional; method in brief: as §1
[17] = target: T4, Inward rectifier potassium channel 2 (Homo sapiens, UniProt P63252); experiment: Inhibition of Kir2.1 (unknown origin)
T4 sequence (P63252 whole entry): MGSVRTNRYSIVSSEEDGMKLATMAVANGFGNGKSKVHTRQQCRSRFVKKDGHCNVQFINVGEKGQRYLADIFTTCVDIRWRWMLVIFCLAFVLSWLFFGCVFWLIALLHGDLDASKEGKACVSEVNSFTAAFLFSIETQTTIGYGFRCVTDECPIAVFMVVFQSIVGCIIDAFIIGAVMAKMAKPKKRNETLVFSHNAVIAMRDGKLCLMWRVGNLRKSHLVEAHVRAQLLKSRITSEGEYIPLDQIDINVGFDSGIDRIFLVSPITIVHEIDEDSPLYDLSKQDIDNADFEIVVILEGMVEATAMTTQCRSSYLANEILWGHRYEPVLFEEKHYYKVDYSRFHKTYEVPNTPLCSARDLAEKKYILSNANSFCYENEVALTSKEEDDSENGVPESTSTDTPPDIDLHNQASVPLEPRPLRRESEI

[18] = Cardiotoxicity in anesthetized cardiovascular guinea pig model assessed as change in QTc interval administered as iv infusion; type: toxicity, organism-based, Cavia porcellus, Heart; conditions: in vivo
Method in brief: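 Anesthetized guinea pig cardiovascular model, n = 3. The compound was given by IV infusion while the QTc interval was monitored. Unbound plasma concentration was taken as the maximal average peak value.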

[19] = target: Voltage-dependent L-type calcium channel subunit alpha-1C (Homo sapiens, UniProt Q13936); experiment: Inhibition of Cav1.2 (unknown origin)
Voltage-dependent L-type calcium channel subunit alpha-1C, sequence (Q13936 whole entry): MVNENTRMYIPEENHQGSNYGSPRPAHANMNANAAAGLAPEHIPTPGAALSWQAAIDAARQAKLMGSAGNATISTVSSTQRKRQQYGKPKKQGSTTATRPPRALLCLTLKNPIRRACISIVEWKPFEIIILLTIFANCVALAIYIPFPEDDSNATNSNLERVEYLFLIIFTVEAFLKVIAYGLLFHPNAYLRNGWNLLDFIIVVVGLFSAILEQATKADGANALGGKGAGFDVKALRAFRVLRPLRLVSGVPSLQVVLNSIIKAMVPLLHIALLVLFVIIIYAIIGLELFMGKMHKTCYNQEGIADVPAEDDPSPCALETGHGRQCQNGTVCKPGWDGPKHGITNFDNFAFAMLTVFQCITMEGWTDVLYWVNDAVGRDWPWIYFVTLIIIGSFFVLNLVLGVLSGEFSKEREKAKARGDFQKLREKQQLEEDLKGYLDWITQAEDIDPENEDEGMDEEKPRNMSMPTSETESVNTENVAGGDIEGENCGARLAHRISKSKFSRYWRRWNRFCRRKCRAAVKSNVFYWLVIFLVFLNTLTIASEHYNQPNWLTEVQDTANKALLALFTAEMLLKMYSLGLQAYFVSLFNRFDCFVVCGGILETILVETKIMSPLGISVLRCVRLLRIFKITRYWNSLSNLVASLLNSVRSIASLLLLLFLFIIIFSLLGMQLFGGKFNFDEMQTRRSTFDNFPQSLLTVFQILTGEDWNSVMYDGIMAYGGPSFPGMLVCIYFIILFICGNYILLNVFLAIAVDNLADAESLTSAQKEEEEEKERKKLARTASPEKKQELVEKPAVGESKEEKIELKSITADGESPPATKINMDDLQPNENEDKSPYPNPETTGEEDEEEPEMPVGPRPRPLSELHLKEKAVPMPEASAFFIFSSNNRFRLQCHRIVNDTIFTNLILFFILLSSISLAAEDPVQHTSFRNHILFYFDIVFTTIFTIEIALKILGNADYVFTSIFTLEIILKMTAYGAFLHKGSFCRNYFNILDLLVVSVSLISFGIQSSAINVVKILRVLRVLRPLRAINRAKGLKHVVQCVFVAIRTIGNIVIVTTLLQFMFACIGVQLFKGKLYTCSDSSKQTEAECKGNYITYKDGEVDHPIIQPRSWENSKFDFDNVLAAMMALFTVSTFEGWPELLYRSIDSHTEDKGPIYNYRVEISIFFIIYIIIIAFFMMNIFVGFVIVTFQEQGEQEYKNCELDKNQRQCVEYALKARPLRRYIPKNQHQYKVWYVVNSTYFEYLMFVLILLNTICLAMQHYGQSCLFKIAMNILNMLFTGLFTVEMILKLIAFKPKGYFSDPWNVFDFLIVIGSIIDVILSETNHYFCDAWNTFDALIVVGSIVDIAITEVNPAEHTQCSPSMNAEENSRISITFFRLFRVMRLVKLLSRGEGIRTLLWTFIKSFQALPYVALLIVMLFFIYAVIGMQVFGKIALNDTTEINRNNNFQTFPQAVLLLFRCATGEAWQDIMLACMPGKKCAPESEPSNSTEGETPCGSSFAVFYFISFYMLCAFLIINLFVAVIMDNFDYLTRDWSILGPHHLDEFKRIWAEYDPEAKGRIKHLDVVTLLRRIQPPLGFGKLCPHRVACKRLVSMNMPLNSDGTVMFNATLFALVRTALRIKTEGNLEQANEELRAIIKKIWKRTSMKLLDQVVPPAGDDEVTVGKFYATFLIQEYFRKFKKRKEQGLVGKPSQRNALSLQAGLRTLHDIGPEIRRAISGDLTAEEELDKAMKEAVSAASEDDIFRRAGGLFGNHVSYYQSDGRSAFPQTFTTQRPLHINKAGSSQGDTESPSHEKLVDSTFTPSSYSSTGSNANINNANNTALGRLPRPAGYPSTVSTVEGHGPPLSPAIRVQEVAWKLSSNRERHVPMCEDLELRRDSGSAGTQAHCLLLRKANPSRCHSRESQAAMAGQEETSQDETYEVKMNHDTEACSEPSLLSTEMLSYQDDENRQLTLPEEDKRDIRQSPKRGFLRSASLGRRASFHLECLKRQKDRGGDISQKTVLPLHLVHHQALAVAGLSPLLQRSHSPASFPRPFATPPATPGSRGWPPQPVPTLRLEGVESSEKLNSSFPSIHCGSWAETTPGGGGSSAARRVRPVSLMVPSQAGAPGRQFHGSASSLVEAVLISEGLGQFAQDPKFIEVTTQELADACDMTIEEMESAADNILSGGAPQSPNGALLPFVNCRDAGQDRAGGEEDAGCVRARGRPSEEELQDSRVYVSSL

Cytochrome P450 3A4 = Cytochrome P450 3A4 (Homo sapiens, UniProt P08684); experiment: Inhibition of CYP3A4 (unknown origin); type: ADME
[20] = Dose normalized AUC in Sprague-Dawley rat at 2 mg/kg, po; type: ADME, organism-based; conditions: in vivo
[21] = Stability in rat microsomes assessed as compound remaining at 45 mins; type: ADME, Microsome; conditions: read-out: Stability
[22] = Stability in human microsomes assessed as compound remaining at 45 mins; type: ADME, Microsome; conditions: read-out: Stability
[23] = Dose normalized AUC in rhesus monkey at 2 mg/kg, po administered qd; type: ADME, organism-based, Macaca mulatta; conditions: in vivo
[24] = Stability in dog microsomes assessed as compound remaining at 45 mins; type: ADME, Canis lupus familiaris, Microsome; conditions: read-out: Stability
[25] = Oral bioavailability in rhesus monkey at 2 mg/kg, qd; type: ADME, organism-based, Macaca mulatta; conditions: in vivo
[26] = Stability in rhesus monkey hepatocytes assessed as compound remaining at 90 mins; type: ADME, cell-based, Macaca mulatta, Hepatocyte; conditions: read-out: Stability
[27] = Half life in Sprague-Dawley rat at 1 mg/kg, iv or 2 mg/kg, po; type: ADME, organism-based; conditions: in vivo
Rattus norvegicus [28] = experiment: Antihypertensive activity in […] rat model assessed as increase in diuresis at 25 mg/kg, po qd measured on day 1 post dose relative to control; type: functional; method in brief: as §2
[29] = Dose normalized AUC in Beagle dog at 2 mg/kg, po administered qd; type: ADME, organism-based, Canis lupus familiaris; conditions: in vivo
Cytochrome P450 2D6 = Cytochrome P450 2D6 (Homo sapiens, UniProt P10635); experiment: Inhibition of CYP2D6 (unknown origin); type: ADME
Cytochrome P450 2D6, sequence (P10635 whole entry): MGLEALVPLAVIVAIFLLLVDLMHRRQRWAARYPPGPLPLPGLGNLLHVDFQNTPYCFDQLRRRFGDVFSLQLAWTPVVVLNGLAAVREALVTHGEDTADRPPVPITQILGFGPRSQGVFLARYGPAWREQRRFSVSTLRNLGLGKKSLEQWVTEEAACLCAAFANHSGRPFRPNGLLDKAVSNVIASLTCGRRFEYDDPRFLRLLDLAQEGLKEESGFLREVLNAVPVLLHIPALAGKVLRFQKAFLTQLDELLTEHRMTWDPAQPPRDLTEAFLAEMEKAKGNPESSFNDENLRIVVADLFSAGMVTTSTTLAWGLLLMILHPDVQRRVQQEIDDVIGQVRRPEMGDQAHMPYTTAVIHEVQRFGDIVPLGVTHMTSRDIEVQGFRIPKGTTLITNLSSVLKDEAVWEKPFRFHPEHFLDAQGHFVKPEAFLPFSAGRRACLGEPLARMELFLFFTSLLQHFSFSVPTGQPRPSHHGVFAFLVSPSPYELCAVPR

[30] = target: Sodium channel protein type 5 subunit alpha (Homo sapiens, UniProt Q14524); experiment: Inhibition of Nav1.5 (unknown origin)
Sodium channel protein type 5 subunit alpha, sequence (Q14524 whole entry): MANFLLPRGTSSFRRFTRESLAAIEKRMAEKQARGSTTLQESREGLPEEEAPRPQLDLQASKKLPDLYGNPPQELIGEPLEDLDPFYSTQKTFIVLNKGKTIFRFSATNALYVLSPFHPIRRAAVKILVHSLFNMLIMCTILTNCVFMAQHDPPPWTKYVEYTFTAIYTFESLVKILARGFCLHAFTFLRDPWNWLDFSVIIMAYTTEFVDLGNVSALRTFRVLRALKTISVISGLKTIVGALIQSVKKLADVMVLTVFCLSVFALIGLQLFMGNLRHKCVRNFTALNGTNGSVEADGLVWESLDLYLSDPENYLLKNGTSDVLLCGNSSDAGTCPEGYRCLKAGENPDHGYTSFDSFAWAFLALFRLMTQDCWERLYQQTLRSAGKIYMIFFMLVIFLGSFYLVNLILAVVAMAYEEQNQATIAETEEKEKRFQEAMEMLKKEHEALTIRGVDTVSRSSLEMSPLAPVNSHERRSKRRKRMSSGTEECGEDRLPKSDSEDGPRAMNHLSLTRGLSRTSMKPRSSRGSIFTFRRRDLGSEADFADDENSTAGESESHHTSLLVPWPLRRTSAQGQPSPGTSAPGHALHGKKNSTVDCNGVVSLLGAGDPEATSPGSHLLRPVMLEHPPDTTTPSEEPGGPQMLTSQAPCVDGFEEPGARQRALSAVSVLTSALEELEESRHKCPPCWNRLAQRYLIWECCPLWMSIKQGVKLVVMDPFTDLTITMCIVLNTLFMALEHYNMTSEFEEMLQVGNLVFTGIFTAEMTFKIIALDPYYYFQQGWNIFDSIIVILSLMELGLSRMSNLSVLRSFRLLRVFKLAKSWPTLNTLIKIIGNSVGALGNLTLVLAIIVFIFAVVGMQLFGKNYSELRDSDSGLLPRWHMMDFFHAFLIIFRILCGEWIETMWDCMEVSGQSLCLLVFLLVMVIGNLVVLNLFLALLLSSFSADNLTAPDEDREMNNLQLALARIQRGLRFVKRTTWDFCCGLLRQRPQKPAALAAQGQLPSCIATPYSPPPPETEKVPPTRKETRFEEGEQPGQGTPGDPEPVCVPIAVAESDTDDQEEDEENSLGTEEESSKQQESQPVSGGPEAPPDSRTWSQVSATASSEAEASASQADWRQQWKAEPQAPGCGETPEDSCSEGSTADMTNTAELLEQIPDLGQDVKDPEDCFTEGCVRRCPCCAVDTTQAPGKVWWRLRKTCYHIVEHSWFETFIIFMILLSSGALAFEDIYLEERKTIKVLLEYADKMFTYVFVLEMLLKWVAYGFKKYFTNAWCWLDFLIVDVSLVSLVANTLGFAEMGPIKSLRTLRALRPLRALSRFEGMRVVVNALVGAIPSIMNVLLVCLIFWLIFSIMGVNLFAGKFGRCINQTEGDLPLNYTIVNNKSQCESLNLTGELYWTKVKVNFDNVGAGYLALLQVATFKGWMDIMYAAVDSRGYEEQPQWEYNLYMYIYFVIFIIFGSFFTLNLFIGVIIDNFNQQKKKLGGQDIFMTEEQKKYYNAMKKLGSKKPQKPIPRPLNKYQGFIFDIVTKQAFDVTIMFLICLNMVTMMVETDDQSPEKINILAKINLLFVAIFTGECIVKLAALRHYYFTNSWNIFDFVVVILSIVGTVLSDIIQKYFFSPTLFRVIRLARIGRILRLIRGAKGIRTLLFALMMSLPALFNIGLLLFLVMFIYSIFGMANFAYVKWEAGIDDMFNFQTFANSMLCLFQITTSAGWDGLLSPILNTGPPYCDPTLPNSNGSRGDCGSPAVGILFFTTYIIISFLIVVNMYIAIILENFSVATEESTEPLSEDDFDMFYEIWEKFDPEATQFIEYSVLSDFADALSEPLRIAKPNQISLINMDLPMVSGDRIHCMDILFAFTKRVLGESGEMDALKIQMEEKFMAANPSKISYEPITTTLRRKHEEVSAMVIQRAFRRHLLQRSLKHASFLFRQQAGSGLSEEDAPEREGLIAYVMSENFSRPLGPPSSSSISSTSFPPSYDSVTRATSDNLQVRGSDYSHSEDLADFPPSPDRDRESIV

`Cc1c([C@@H]2CN3CCN(C(=O)Cc4ccc(-n5cnnn5)cn4)C[C@H]3CO2)ccc(F)c1C#N` showed a fraction unbound [1] of 0.52, a fraction unbound [2] of 0.58 and a bioavailability [3] of 46%. For the same compound, the Papp [4] was “Permeable”, the remaining at 0.75 h [5] was 72% and the inhibition [6] was over 50%. It also gave an IC50 [7] of 4.1 µM, an IC50 [8] of over 100 µM and a fraction unbound [9] of 0.6. For the same compound, the Activity (Rattus norvegicus [10]) was -9 mmHg, the remaining at 1.5 h [11] was 99% and the IC50 [12] was 0.073 µM. For the same compound, the half-life [13] was 17.3 h, the “fold change (FC)” value (Rattus norvegicus [14]) was 1.6 and the “fold change (FC)” value (Rattus norvegicus [15]) was 1.8. For the same compound, the Activity (Rattus norvegicus [16]) was -12 mmHg, the IC50 [17] was over 100 µM and the Activity [18] was “Non-Toxic”. The IC50 [19] was over 30 µM, the IC50 (Cytochrome P450 3A4) was over 50 µM and the AUC/dose [20] was 0.79 µM·kg·h/mg. For the same compound, the remaining at 0.75 h [21] was 85%, the remaining at 0.75 h [22] was 89% and the AUC/dose [23] was 6 µM·kg·h/mg. For the same compound, the remaining at 0.75 h [24] was 82%, the bioavailability [25] was 67% and the remaining at 1.5 h [26] was 92%. For the same compound, the half-life [27] was 1.5 h, the “fold change (FC)” value (Rattus norvegicus [28]) was 1.05 and the AUC/dose [29] was 16.7 µM·kg·h/mg. For the same compound, the IC50 (Cytochrome P450 2D6) was over 50 µM and the IC50 [30] was over 30 µM.
